Results as given in paper PMC3204933 (Free radical biology & medicine, 2011).
“Also recorded” adds a separate entry of the source. One block for each molecule: values may come before it. Where no end group is shown, it is not given here.

Tests used:
[1] = system: xanthine oxidase; details: ref [41], [47]; cited from earlier work
[2] = system: NADH dehydrogenase (mitochondrial complex I); details: ref [41], [47]; cited from earlier work
[3] = system: Nox4 (COS-Nox4 cells); details: DPI 5 μM; untreated COS-Nox4 4818±19, COS-22 2577±6.5
[4] = system: nitric oxide synthase (NOS); details: ref [41], [47]; cited from earlier work
[5] = system: Nox4 (COS-Nox4 cells); experiment: cells; details: Homo sapiens, read-out: inhibition of Nox4-dependent activity
[6] = target: T1, Nox2 oxidase (COS-Nox2 cell lysate) (Homo sapiens, UniProt P14598); experiment: SOD-inhibitable cytochrome c assay, COS-Nox2 cell-free system; type: biochemical; details: for decrease of O2^•− production: L-NAME 100 μM, rotenone 50 μM, febuxostat 100 nM, n = 3
T1 sequence (P14598 1-390): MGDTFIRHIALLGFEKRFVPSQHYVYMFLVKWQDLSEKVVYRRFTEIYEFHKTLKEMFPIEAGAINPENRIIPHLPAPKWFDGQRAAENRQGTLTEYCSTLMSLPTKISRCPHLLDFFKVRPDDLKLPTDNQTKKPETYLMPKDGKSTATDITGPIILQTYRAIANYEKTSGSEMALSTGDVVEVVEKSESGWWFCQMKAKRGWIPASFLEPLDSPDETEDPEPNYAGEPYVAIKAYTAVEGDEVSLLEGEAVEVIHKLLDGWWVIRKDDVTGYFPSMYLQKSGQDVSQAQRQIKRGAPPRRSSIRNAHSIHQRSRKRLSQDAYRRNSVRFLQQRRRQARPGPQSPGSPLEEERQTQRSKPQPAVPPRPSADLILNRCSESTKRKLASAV

[7] = system: Nox1/NOXO1/NOXA1 (HEK-Nox1 cell-free system); experiment: Cytochrome c assay, HEK-Nox1 cell-free system; type: biochemical, human; details: 10 μM Nox2ds preincubated with NOXO1; LiDS 130 μM
In short: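 […] cells were separately transfected with Nox1, NOXO1 or NOXA1. Lysates were spun at 160000 × g for 60 min at 4 °C to give Nox1 membranes and NOXO1 and NOXA1 cytosols. NOXO1 was preincubated with vehicle or 10 μM peptide for 10 min, then Nox1 membrane and NOXA1 added in turn. LiDS (130 μM) was followed by 180 μM NADPH. Output was the initial linear rate of SOD-inhibitable cytochrome c reduction, nmol/min/10^7 cell equivalents.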

[8] = system: HEK 298 cells; experiment: L-012 chemiluminescence, non-transfected HEK 298 cells; type: cell-based; details: PMA 1 μM; n = 4; unstimulated 755±65.3
[9] = system: Nox1 oxidase (COS-Nox1/NOXO1/NOXA1 cells); experiment: L-012 chemiluminescence, intact COS-Nox1/NOXO1/NOXA1 cells; type: cell-based, human; details: n = 3; for L-012 chemiluminescence: untreated 52977±1921
[10] = system: HEK-Nox1/NOXO1/NOXA1 cells; experiment: L-012 chemiluminescence, intact HEK-Nox1/NOXO1/NOXA1 cells; type: cell-based, human; details: PMA 1 μM
[11] = system: COS-22 cells; experiment: L-012 chemiluminescence, intact COS-22 cells; type: cell-based; details: n = 3, untreated 8734±158
[12] = system: Nox4 DH domain (GST-fused); experiment: Fluorescence polarization competition with FITC-Nox4 B-loop; type: binding; details: for competition with Nox4 B-loop for Nox4 DH domain: fluorescence polarization
[13] = system: SH3 domains of p47^phox; details: ref [41], [42]; cited from earlier work
[14] = system: xanthine oxidase; experiment: Xanthine/xanthine oxidase O2^•− generating system, EPR; type: biochemical
[15] = target: T2, Nox4 dehydrogenase domain (amino acids 304 – 578) recombinant protein fused to GST (human, UniProt Q9NPH5 304-578); experiment: fluorescence polarisation
T2 sequence (looked up): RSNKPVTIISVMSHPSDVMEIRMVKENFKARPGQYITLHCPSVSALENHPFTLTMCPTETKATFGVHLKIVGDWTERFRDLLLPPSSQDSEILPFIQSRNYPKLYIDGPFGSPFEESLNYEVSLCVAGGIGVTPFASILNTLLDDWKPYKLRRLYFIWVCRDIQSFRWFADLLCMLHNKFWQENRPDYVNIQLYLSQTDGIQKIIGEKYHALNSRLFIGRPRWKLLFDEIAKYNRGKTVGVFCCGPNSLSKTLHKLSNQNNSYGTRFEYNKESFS

Molecule: c1ccc2c(c1)[I+]c1ccccc1-2 [DPI, diphenyleneiodonium chloride]
inhibition [1]: inhibits a multitude of flavin-containing enzymes including nitric oxide synthase (NOS), xanthine oxidase | inhibition [2]: inhibits a multitude of flavin-containing enzymes including nitric oxide synthase (NOS), xanthine oxidase, and NADH dehydrogenase (mitochondrial complex I) | H2O2-generating activity, Amplex Red fluorescence [3]: 2977±227 RFU | inhibition [4]: inhibits a multitude of flavin-containing enzymes including nitric oxide synthase (NOS) | inhibition at 5 µM [5]: 82%

Molecule: COC(=O)[C@@H](N)CCCNC(N)=N[N+](=O)[O-] [L-NAME, Nω-Nitro-L-arginine methyl ester]
decrease of O2^•− production [6]: did not decrease O2^•− production significantly

Molecule: CCCCCCCCCCCCOS(=O)(=O)[O-].[Li+] [LiDS, lithium dodecyl sulfate]
O2^•− production ([6]; LiDS 130 μM, NADPH 180 μM, vehicle 0.40±0.1, p < 0.05): 1.33±0.1 nmol O2^•−/min/10^7 COS-Nox2 lysate-cell equivalents | effect on O2^•− production in HEK-Nox1 cell-free system [7]: significantly increased O2^•− production

Molecule: CCCCCCCCCCCCCC(=O)O[C@@H]1[C@@H](C)[C@@]2(O)[C@@H](C=C(CO)C[C@]3(O)C(=O)C(C)=C[C@@H]23)[C@@H]2C(C)(C)[C@]12OC(C)=O [PMA, phorbol myristate acetate]
L-012 chemiluminescence [8]: 912±40.5 RLUs | L-012 chemiluminescence ([9]; PMA 1 μM): 56537±2741 RLUs | effect on chemiluminescent signal / O2^•− ([9]; SOD 150 U/ml, PMA 1 μM): did not stimulate O2^•− | stimulation of O2^•− ([10]; n = 4, p < 0.05): significantly stimulated O2^•− | L-012 chemiluminescence ([10]; n = 4, unstimulated 8560±337, p < 0.05): 12946±199 RLUs | L-012 chemiluminescence ([11]; PMA 1 μM): 5903±541 RLUs

Molecule: Cc1nc(-c2ccc(OCC(C)C)c(C#N)c2)sc1C(=O)O [febuxostat, Febuxostat]
decrease of O2^•− production [6]: did not decrease O2^•− production significantly

Molecule: C=C(C)[C@H]1Cc2c(ccc3c2O[C@@H]2COc4cc(OC)c(OC)cc4[C@@H]2C3=O)O1 [rotenone]
decrease of O2^•− production [6]: did not decrease O2^•− production significantly

Molecule: Nox4 B-loop: unlabeled Nox4 B-loop peptide (amino acids 77 – 106) (RTLLAYLRGSQKVPSRRTRRLLDKSRTFHI)
competition with Nox4 B-loop for Nox4 DH domain [12]: effectively competed off the FITC-Nox4 B-loop in the low micromolar range; also recorded: quite effectively, in the low micromolar range

Molecule: PR-39
SH3 binding and association of p47^phox with Nox2 [13]: binds to the SH3 domains of p47^phox, was shown to prevent association of p47^phox with Nox2

inhibition of O2^•− production ([6]; 0.1–10 μM, 5 min preincubation, LiDS 130 μM, NADPH 180 μM, 7–16 experiments): did not inhibit Nox2-oxidase | CM^• radical intensity ([14]; 10 μM peptide + X/XO, 10 min, XO/X control 100±2.4, mean ± SEM of 6 experiments): 92.4±1.8% | effect on XO-generated O2^•− ([14]; 10 μM, 10 min preincubation): did not alter XO-generated O2^•−
Molecule: [NH3]-C-L-R-V-T-R-Q-S-R-[CONH2] [scrmb Nox2ds]
competition with Nox4 B-loop ([12]; at concentrations below 0.1 mM): not effective | competition with Nox4 B-loop for Nox4 DH domain [12]: equal and poor competition with the Nox4 B-loop for binding to the Nox4 DH domain (millimolar concentrations)

radical intensity ([14]; XO + X in presence of 100 U/ml SOD, 6 experiments): 15.7±0.3%
Molecule: superoxide dismutase [SOD]
effect on chemiluminescent signal / O2^•− ([9]; SOD 150 U/ml, PMA 1 μM): abolished the chemiluminescent signal | L-012 chemiluminescence ([9]; SOD 150 U/ml): 177±9 RLUs | L-012 chemiluminescence ([11]; SOD 150 U/ml): 108±16 RLUs

LogEC50 [15]: 3 nM
Molecule: RTLLAYLRGSQKVPSRRTRRLLDKSRTFHI (peptide, UniProt Q9NPH5-1 77-106, looked up) [unlabeled Nox4 B-loop peptide (amino acids 77 – 106)]

LogEC50 [15]: 5.5 nM
Molecule: CSTRVRRQL-NH2 [Nox2ds]
